# Laboratory results as given in ChEMBL document CHEMBL1123363, “(5-Amino-1,3-dimethyl-1H-pyrazol-4-yl)(2-fluorophenyl)methanones . A series of novel potential antipsychotic agents” (J Med Chem, 1986).
# Key:
# [1] = biological target: Muscarinic acetylcholine receptor; assay: Binding affinity against muscarinic receptor in rat brain using [3H]- QNB; assay type: tissue-based
# Summary of the method: (§1)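 Muscarinic sites in rat brain stem membranes (male Long-Evans, 150–250 g), labelled with [3H]quinuclidinyl benzilate at 0.03 nM final. Oxotremorine at 100 μM final served as the reference displacer. IC50 from four or five concentrations by nonlinear curve fitting.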
# [2] = biological target: Muscarinic acetylcholine receptor; assay: Binding affinity against the Muscarinic acetylcholine receptor using [3H]- QNB; assay type: protein assay, Rattus norvegicus; summary of the method: as §1
# [3] = biological target: GABA-A receptor; anion channel; assay: Displacement of [3H]-GABA from rat brain Gamma-aminobutyric acid receptor
# Summary of the method: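 GABA binding in membranes of rat whole brain minus cerebellum and brain stem (male Long-Evans, 150–250 g), using [3H]-GABA at 25 nM final. GABA at 1 mM final was the reference. IC50 from four or five concentrations by nonlinear curve fitting.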
# [4] = biological target: T1, Serotonin 1 (5-HT1) receptor (Rattus norvegicus, UniProt P28564+P30940+P19327+P28565); assay: Binding affinity against the serotonin-1 receptor using [3H]- 5-HT; assay type: protein assay
# Summary of the method: (§2)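 Serotonin-1 binding in rat cortex membranes (male Long-Evans, 150–250 g) with [3H]-5-HT at 2.0 nM final. (+)-Butaclamol at 1 μM final was the reference. IC50 from four or five concentrations by nonlinear curve fit.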
# [5] = system: Rattus norvegicus; assay: Compound was tested for serum prolactin assay method in rats at 1 mg/kg dose after peroral administration; assay type: functional; details: route oral
# Summary of the method: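 Seven-week-old male Sprague–Dawley rats, five per group, were dosed orally and killed by decapitation 1 h later. Serum prolactin from trunk blood was measured by radioimmunoassay with [125I]-PRL and expressed as % of control (mean ± SEM).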
# [6] = system: Rattus norvegicus; assay: Inhibition of conditional avoidance in rats after peroral administration; assay type: functional; details: po
# Summary of the method: (§3)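 Fasted male Wistar rats (150–250 g) were trained to jump to a platform at a buzzer to avoid grid shock (1.1 mA/s). After oral dosing they were tested every 20 min for 6 h over 19 trials, 10 rats per dose, each rat used once. Peak effect was the mean of the four consecutive trials with the largest effect, computed from response latency. ED50 read graphically from at least three doses.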
# [7] = biological target: T2, Adrenergic receptor alpha-2 (Rattus norvegicus, UniProt P22086+P19328+P22909); assay: Binding affinity against the alpha-2 adrenergic receptor using [3H]- clonidine; assay type: protein assay
# T2 sequence (P22086 whole entry): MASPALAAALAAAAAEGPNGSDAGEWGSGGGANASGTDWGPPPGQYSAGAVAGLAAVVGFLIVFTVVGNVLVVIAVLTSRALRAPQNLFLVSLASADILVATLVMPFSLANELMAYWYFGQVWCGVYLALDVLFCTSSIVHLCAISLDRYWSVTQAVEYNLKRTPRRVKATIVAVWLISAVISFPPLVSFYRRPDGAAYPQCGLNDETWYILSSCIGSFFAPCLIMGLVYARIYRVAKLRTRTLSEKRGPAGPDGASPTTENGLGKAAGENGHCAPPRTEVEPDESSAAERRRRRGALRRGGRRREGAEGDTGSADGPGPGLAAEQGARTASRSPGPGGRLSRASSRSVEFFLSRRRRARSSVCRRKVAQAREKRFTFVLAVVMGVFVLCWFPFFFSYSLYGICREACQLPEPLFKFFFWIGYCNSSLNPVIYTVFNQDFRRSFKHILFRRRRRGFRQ
# T2 sequence (P19328 whole entry): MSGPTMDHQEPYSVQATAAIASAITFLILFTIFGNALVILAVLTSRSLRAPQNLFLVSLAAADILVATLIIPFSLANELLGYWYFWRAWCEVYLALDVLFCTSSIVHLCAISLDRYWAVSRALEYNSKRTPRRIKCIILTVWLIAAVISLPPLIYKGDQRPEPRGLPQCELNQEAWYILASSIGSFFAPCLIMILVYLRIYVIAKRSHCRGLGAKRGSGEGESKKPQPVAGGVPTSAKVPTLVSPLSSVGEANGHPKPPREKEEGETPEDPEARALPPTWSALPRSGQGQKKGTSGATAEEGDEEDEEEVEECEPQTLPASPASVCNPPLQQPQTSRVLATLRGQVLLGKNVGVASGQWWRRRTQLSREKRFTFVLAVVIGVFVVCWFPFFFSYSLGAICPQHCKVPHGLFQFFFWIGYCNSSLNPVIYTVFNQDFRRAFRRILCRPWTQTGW
# T2 sequence (P22909 whole entry): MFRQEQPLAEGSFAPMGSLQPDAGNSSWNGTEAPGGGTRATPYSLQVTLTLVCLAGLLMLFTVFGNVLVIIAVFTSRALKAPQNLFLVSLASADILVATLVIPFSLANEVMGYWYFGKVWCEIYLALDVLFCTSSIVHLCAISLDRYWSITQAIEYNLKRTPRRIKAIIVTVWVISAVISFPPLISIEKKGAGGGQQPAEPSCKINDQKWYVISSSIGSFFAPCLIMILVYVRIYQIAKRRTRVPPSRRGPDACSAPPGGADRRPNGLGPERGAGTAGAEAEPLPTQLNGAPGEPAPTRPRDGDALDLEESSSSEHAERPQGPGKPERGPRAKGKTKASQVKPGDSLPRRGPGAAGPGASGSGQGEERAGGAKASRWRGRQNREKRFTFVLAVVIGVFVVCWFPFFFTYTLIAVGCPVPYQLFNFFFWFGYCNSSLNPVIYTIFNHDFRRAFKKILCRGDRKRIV
# Summary of the method: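 α2 sites in rat cerebral cortex membranes (male Long-Evans, 150–250 g) labelled with [3H]clonidine at 0.4 nM final. (-)-Norepinephrine at 10 μM final was the reference. IC50 from four or five concentrations by nonlinear fit.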
# [8] = biological target: T1, Serotonin 1 (5-HT1) receptor; assay: Binding affinity against serotonin-1 receptor in rat brain using [3H]5-HT; assay type: tissue-based; summary of the method: as §2
# [9] = biological target: Beta-2 adrenergic receptor (Rattus norvegicus, UniProt P10608); assay: Binding affinity against beta-2 adrenergic receptor in rat brain using [3H]DHA; assay type: tissue-based
# Beta-2 adrenergic receptor, sequence (P10608 whole entry): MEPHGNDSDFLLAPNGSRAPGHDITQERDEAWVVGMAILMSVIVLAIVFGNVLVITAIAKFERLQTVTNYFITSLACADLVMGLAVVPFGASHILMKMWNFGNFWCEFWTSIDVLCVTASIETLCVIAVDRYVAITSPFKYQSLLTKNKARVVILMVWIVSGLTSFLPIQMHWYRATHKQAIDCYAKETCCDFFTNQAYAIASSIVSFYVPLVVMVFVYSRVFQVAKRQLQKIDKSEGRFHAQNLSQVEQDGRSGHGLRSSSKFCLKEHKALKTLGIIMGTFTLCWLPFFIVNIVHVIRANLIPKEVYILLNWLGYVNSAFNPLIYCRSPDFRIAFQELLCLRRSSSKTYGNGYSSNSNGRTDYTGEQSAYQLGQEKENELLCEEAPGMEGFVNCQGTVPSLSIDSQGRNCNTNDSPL
# Summary of the method: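 β2 binding on rat cerebellum membranes (male Long–Evans rats, 150–250 g) with [3H]dihydroalprenolol, 0.5 nM final. Nonspecific binding defined with (-)-alprenolol, 1 μM final. IC50 from four or five concentrations by nonlinear curve fit.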
# [10] = system: Rattus norvegicus; assay: Inhibition of conditional avoid in rats after peroral administration; assay type: functional; details: po; summary of the method: as §3
# [11] = system: Rattus norvegicus; assay: Compound was tested for its effect on Dopamine turnover in rat at dose of 64 mg/kg ip; assay type: functional; details: route intraperitoneal
# Summary of the method: (§4)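 Rats were given compound or vehicle ip 30 min before α-methyl-p-tyrosine (250 mg/kg ip) and killed 4 h later. Brain NE and DA were measured spectrofluorometrically, with at least five determinations per value, and expressed as % of vehicle-treated levels ± SEM.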
# [12] = system: Rattus norvegicus; assay: Compound was tested for its effect on norepinephrine turnover in rat at dose of 64 mg/kg ip; assay type: functional; details: route intraperitoneal; summary of the method: as §4
# [13] = system: Canis familiaris; assay: Emesis test in dogs was determined when dose administered per orally; assay type: functional; details: Canis lupus familiaris, po; read-out: MED
# Summary of the method: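 Fasted dogs (7–12 kg), normally three per dose, were dosed orally and observed hourly for up to 6 h for emesis and other autonomic or behavioural signs. The minimal effective dose was the lowest dose producing emesis in any animal.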
# [14] = biological target: Beta-1 adrenergic receptor (Rattus norvegicus, UniProt P18090); assay: Binding affinity against beta-1 adrenergic receptor in rat brain using [3H]DHA; assay type: tissue-based
# Beta-1 adrenergic receptor, sequence (P18090 whole entry): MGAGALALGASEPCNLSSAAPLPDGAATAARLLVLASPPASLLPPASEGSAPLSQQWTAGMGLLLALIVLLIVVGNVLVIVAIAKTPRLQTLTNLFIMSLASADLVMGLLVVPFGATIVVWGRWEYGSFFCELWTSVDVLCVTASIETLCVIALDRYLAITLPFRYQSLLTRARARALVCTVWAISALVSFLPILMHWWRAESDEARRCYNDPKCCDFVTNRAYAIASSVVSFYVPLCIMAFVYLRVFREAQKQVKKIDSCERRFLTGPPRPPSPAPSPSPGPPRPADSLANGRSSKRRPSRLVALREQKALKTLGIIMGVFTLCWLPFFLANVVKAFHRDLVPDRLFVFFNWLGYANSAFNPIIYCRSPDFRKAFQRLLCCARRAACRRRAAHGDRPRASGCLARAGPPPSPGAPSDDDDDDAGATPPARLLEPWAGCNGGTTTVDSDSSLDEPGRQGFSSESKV
# Summary of the method: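 β1 sites in rat cerebral cortex membranes (male Long-Evans, 150–250 g) with [3H]dihydroalprenolol at 0.5 nM final. (-)-Alprenolol at 1 μM final defined the reference. IC50 from four or five concentrations by nonlinear curve fit.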
compound,measurement,setting,value
Cc1nn(C)c(N)c1C(=O)c1ccccc1F,IC50,[1],> 10 µM
CCN(CC)CC(=O)Nc1c(C(=O)c2ccccc2F)c(C)nn1C,IC50,[2],> 10 µM
same,IC50,[3],> 10 µM
same,IC50,[4],> 10 µM
same,Control,[5],87.4%
same,ED50,[6],18 mg/kg
same,IC50,[7],> 10 µM
Cc1nn(C)c(NC(=O)CNCCCN2CCCCC2C)c1C(=O)c1ccccc1F (centres undefined),IC50,[8],> 10 µM
same,IC50,[9],> 10 µM
same,ED50,[10],43.5 mg/kg
same,Control,[11],96.6%
same,Control,[12],102.8%
same,minimal effective dose,[13],56 mg/kg
same,IC50,[14],> 10 µM
